Activity calls are given as the source filed them. No cut-off for these calls is given here.
Key:
[1] = test system: Mus musculus; assay: Toxicity in nude mouse xenografted with human HeLa cells assessed as change in mouse kidney weight at 10 to 20 mg/kg, ip after 14 days; assay type: organism-based; conditions: in vivo, 336 h
[2] = test system: A549; assay: Growth inhibition of human A549 cells after 48 hrs by MTT assay; assay type: functional; conditions: A549, 48 h
In short: (§1)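 Proliferation read-out; GI50 taken as the concentration giving 50% reduction of cancer cell proliferation.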

[3] = test system: HepG2; assay: Induction of apoptosis in human HepG2 cells assessed as necrotic cells at 0.10 uM after 24 hrs by Annexin V-FITC/propidium iodide staining based flow cytometric analysis (reference value: 0.270%); assay type: functional
In short: (§2)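 HepG2 and HeLa cells were exposed to 0, 0.02, 0.040, 0.060, 0.080 and 0.10 µM for 6, 12 and 24 h. Cells were double-stained with Annexin V-FITC/PI and read by flow cytometry. Apoptotic rate was the percentage of FITC-positive cells, counting early plus late apoptotic.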

[4] = test system: HepG2; assay: Cell cycle arrest in human HepG2 cells assessed as accumulation at G0/G1 phase at 0.10 uM after 24 hrs by propidium iodide staining based flow cytometric analysis (reference value: 55.63%); assay type: functional
In short: (§3)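 HepG2 and HeLa cells were exposed to 0, 0.020, 0.040, 0.060, 0.080 or 0.10 µM for 6, 12 or 24 h. DNA content was stained with propidium iodide and analysed by flow cytometry to give the percentage of cells in G0/G1, S and G2/M phases; sub-G1 cells were also recorded.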

[5] = test system: Mus musculus; assay: Toxicity in nude mouse xenografted with human HeLa cells assessed as cellular inflammatory infiltration in spleen at 10 to 20 mg/kg, ip after 14 days by hematoxylin and eosin staining based microscopic analysis; assay type: organism-based; conditions: in vivo, 336 h
[6] = Inhibition of porcine brain tubulin polymerization measured over 30 mins; set-up: species or system Sus scrofa
[7] = test system: HepG2; assay: Induction of apoptosis in human HepG2 cells assessed as early apoptotic cells at 0.040 uM after 24 hrs by Annexin V-FITC/propidium iodide staining based flow cytometric analysis (reference value: 2.31%); assay type: functional; in short: as §2
[8] = test system: Mus musculus; assay: Toxicity in nude mouse xenografted with human HeLa cells assessed as morphological changes in spleen cells at 10 to 20 mg/kg, ip after 14 days by hematoxylin and eosin staining based microscopic analysis; assay type: organism-based; conditions: in vivo, 336 h
[9] = test system: HepG2; assay: Growth inhibition of human HepG2 cells after 48 hrs by MTT assay; assay type: functional; conditions: HepG2, 48 h; in short: as §1
[10] = test system: HeLa; assay: Induction of apoptosis in human HeLa cells assessed as viable cells at 0.10 uM after 24 hrs by Annexin V-FITC/propidium iodide staining based flow cytometric analysis (reference value: 88.6%); assay type: functional; conditions: read-out: Activity; in short: as §2
[11] = test system: HepG2; assay: Induction of apoptosis in human HepG2 cells assessed as late apoptotic cells at 0.060 uM after 24 hrs by Annexin V-FITC/propidium iodide staining based flow cytometric analysis (reference value: 2.93%); assay type: functional; in short: as §2
[12] = target: Tubulin (Homo sapiens) (UniProt P68371+Q9H4B7+P0DPH7+P68366+Q13509+Q71U36+P04350+Q3ZCM7+P07437+P68363+Q9BQE3+Q6PEY2+Q13885+Q9BVA1+Q9BUF5); assay: Inhibition of tubulin polymerization in human HepG2 cells assessed as abnormal mitotic spindle formation at 0.04 to 0.1 uM after 12 hrs by DAPI staining based immunofluorescence confocal laser scanning microscopic analysis; assay type: cell-based
[13] = test system: HeLa; assay: Cell cycle arrest in human HeLa cells assessed as accumulation at G0/G1 phase at 0.020 uM after 24 hrs by propidium iodide staining based flow cytometric analysis (reference value: 66.26%); assay type: functional; in short: as §3
[14] = test system: HepG2; assay: Induction of apoptosis in human HepG2 cells assessed as late apoptotic cells at 0.020 uM after 24 hrs by Annexin V-FITC/propidium iodide staining based flow cytometric analysis (reference value: 2.93%); assay type: functional; in short: as §2
[15] = test system: HepG2; assay: Induction of apoptosis in human HepG2 cells assessed as viable cells at 0.040 uM after 24 hrs by Annexin V-FITC/propidium iodide staining based flow cytometric analysis (reference value: 94.5%); assay type: functional; conditions: HepG2, 24 h, read-out: Activity; in short: as §2
[16] = test system: Mus musculus; assay: Toxicity in nude mouse xenografted with human HeLa cells assessed as change in mouse spleen weight at 10 to 20 mg/kg, ip after 14 days; assay type: organism-based; conditions: in vivo, 336 h
[17] = test system: HeLa; assay: Cell cycle arrest in human HeLa cells assessed as accumulation at G2/M phase after 6 to 24 hrs by propidium iodide staining based flow cytometric analysis; assay type: functional; in short: as §3
[18] = test system: HepG2; assay: Induction of apoptosis in human HepG2 cells assessed as necrotic cells at 0.020 uM after 24 hrs by Annexin V-FITC/propidium iodide staining based flow cytometric analysis (reference value: 0.270%); assay type: functional; in short: as §2
[19] = test system: Mus musculus; assay: Cardiotoxicity in nude mouse xenografted with human HeLa cells assessed as cellular inflammatory infiltration in heart at 10 to 20 mg/kg, ip after 14 days by hematoxylin and eosin staining based microscopic analysis; assay type: toxicity, organism-based; conditions: in vivo, 336 h
In short: (§4)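 Excised tumours and heart, liver, kidney and spleen were H&E-stained and examined microscopically. Tumour scoring covered cell arrangement and necrosis. Organ scoring covered inflammatory infiltration, edema, necrosis and cell morphology.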

[20] = test system: HepG2; assay: Induction of apoptosis in human HepG2 cells assessed as necrotic cells at 0.060 uM after 24 hrs by Annexin V-FITC/propidium iodide staining based flow cytometric analysis (reference value: 0.270%); assay type: functional; in short: as §2
[21] = test system: Mus musculus; assay: Cardiotoxicity in nude mouse xenografted with human HeLa cells assessed as edema in heart at 10 to 20 mg/kg, ip after 14 days by hematoxylin and eosin staining based microscopic analysis; assay type: toxicity, organism-based; conditions: in vivo, 336 h; in short: as §4
[22] = test system: HepG2; assay: Cell cycle arrest in human HepG2 cells assessed as accumulation at G2/M phase at 0.10 uM after 24 hrs by propidium iodide staining based flow cytometric analysis (reference value: 20.17%); assay type: functional; in short: as §3
[23] = test system: HeLa; assay: Induction of apoptosis in human HeLa cells assessed as viable cells at 0.040 uM after 24 hrs by Annexin V-FITC/propidium iodide staining based flow cytometric analysis (reference value: 88.6%); assay type: functional; conditions: read-out: Activity; in short: as §2
[24] = test system: HepG2; assay: Cell cycle arrest in human HepG2 cells assessed as accumulation at G2/M phase at 0.040 uM after 24 hrs by propidium iodide staining based flow cytometric analysis (reference value: 20.17%); assay type: functional; in short: as §3
[25] = test system: HepG2; assay: Induction of apoptosis in human HepG2 cells assessed as viable cells at 0.060 uM after 24 hrs by Annexin V-FITC/propidium iodide staining based flow cytometric analysis (reference value: 94.5%); assay type: functional; conditions: HepG2, 24 h, read-out: Activity; in short: as §2
[26] = test system: Mus musculus; assay: Hepatotoxicity in nude mouse xenografted with human HeLa cells assessed as cellular inflammatory infiltration in liver at 10 to 20 mg/kg, ip after 14 days by hematoxylin and eosin staining based microscopic analysis; assay type: toxicity, organism-based; conditions: in vivo, 336 h
In short: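 HeLa xenograft nude mice with tumours near 100 mm³, randomised to four groups of 28 mice in total. Dosing was intraperitoneal: vehicle, CA-4 10 mg/kg, or test compound at 10 or 20 mg/kg, continued for 14 days. Heart, liver, kidney and spleen were then H&E-stained and examined for inflammatory infiltration, edema, necrosis and cell morphology.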

[27] = test system: HepG2; assay: Cell cycle arrest in human HepG2 cells assessed as accumulation at G0/G1 phase at 0.060 uM after 24 hrs by propidium iodide staining based flow cytometric analysis (reference value: 55.63%); assay type: functional; in short: as §3
[28] = test system: HeLa; assay: Induction of apoptosis in human HeLa cells assessed as late apoptotic cells at 0.060 uM after 24 hrs by Annexin V-FITC/propidium iodide staining based flow cytometric analysis (reference value: 4.98%); assay type: functional; in short: as §2

## COc1cccc(C2=NN(C(=O)c3ccc(C)nc3)C(c3cn(C)c4ccc(OC)cc34)C2)c1 (stereo not drawn)
[1]
  Activity: Non-Toxic
[2]
  GI50: 590 nM
[3]
  Activity: 2.46%
[4]
  Activity: 8.57%
[5]
  Activity: Non-Toxic
[6]
  IC50: 1600 nM
[7]
  Activity: 7.34%
[8]
  Activity: Non-Toxic
[9]
  GI50: 29 nM
[10]
  viability at 0.1 µM: 58.2%
[11]
  Activity: 4.9%
[12]
  inhibition: Active
[13]
  Activity: 66.95%
[14]
  Activity: 3.18%
[15]
  viability at 0.04 µM: 84.2%
[16]
  Activity: Non-Toxic
[17]
  Activity: Dose-dependent effect
[18]
  Activity: 0.771%
[19]
  Activity: Non-Toxic
[20]
  Activity: 1.45%
[21]
  Activity: Non-Toxic
[22]
  Activity: 51.22%
[23]
  viability at 0.04 µM: 84.5%
[24]
  Activity: 30.26%
[25]
  viability at 0.06 µM: 85.7%
[26]
  Activity: Non-Toxic
[27]
  Activity: 15.79%
[28]
  Activity: 6.49%
